Screening data: PubChem, Sanford-Burnham Center for Chemical Genomics
A selection: hits, their analogues and other compounds. The true share with any hit is near 1.4%.
APJ agonist = agonists of human apelin receptor APJ, primary screen, CHO-K1 cells, PathHunter beta-arrestin, luminescence | AID 2520, 2010 | P35414 | 330,000 compounds, 0.11% hits | activation, % at 20 µM | 0% DMSO wells, 100% apelin;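 active = activation more than six SD over the plate average, tested at 20 µM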;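 also: 0% = DMSO alone and 100% = apelin-13 at 10 nM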
Target sequence (P35414 whole entry, looked up): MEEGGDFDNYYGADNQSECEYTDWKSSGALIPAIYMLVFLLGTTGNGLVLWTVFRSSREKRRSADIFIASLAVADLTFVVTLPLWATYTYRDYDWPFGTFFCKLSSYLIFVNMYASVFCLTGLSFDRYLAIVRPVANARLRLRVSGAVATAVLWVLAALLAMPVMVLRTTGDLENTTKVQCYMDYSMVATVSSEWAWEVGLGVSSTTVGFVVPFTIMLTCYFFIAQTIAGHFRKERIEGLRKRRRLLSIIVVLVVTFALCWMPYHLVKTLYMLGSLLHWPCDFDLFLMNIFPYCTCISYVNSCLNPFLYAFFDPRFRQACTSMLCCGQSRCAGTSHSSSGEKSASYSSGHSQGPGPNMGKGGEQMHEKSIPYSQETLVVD
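system = engineered CHO-K1 APJ arrestin reporter cells | input = 1000 cells per well | timing = overnight seeding, 90 min compound at 25 °C, 1 h detection | measured by = enzyme-fragment complementation luminescence | read-out = beta-arrestin recruitment to APJ as agonist activity, luminescent signal | control set = negative DMSO alone, positive Apelin-13 at 10 nM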
APJ antagonist = antagonists of human apelin receptor APJ, primary screen, CHO-K1 cells, beta-arrestin complementation, luminescence; P35414; inhibition, % at 20 µM; 330,000 compounds, 0.32% hits;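 active = inhibition above about 40% at 20 µM, limit read from the data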;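 also: cells challenged with 10 nM apelin-13 agonist together with compound; plate controls were apelin-13 plus DMSO wells for no effect and DMSO wells lacking apelin-13 for full effect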
CCR6 antagonist = CCR6 receptor antagonists, primary screen, cell-based, CHO-K1, luminescence, beta-arrestin, uHTS; C-C chemokine receptor type 6 (Homo sapiens), P51684; CHO-K1 CCR6 PathHunter beta-arrestin, CCL20-stimulated; inhibition, % at 20 µM; 340,000 compounds, 0.49% hits;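 active = compounds whose inhibition of the agonist-driven luminescence signal at 20 µM reaches about 50%, limit read from the data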;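 also: cells stimulated with CCL20 at 14 nM final; plate controls were DMSO with CCL20 for no effect and DMSO without agonist for full effect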
A3A deaminase = APOBEC3A ssDNA deaminase inhibitors, primary screen, selectivity assay for APOBEC3G inhibitor project, biochemical, FAM/TAMRA oligo cleavage fluorescence; AID 493011, 2011; 330,000 compounds, 0.41% hits; inhibition, % at 20 µM; recombinant A3A, FAM/TAMRA ssDNA deamination fluorescence;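 active = at least 40% inhibition at 20 µM here, with at most 30% in a related deaminase screen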;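 also: plate controls were A3A with DMSO for no effect and wells lacking A3A enzyme for full effect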
Target sequence (P31941 whole entry, looked up): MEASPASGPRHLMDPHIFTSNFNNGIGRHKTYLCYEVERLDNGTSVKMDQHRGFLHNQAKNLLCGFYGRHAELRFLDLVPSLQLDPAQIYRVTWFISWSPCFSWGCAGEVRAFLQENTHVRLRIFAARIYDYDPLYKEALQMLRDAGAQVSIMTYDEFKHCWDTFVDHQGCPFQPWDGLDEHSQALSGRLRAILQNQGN
A3G deaminase = APOBEC3G DNA deaminase inhibitors, primary screen, biochemical, fluorescence, single-stranded DNA substrate, uHTS. inhibition, % at 20 µM. recombinant A3G, ssDNA deamination FAM/TAMRA fluorescence. 330,000 compounds, 0.28% hits. DNA dC->dU-editing enzyme APOBEC-3G (Homo sapiens), Q9HC16;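 active = inhibition of at least 40% at 20 µM, with no more than 30% in the related APOBEC3A deaminase screen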;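 also: plate controls were DMSO wells with A3G for no effect and wells lacking A3G enzyme for full effect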
CXCR6 inh = CXCR6 receptor inhibitors, primary screen, cell-based, beta-arrestin, luminescence, CHO-K1 PathHunter, 1536-well. C-X-C chemokine receptor type 6 (Homo sapiens), O00574. inhibition, % at 20 µM. 360,000 compounds, 0.36% hits; in the data active = inhibition above about 34%, passing the limit was not always enough;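 also: antagonist mode with CXCL16 agonist at 10 nM final; 0% = 10 nM CXCL16 with DMSO and 100% = unstimulated wells without agonist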
APOBEC3G confirm = APOBEC3G deaminase inhibitor retest, confirmation, biochemical, fluorescence, single-stranded DNA substrate, single concentration; recombinant A3G ssDNA deaminase, UDG/FAM-TAMRA fluorescence; inhibition, % at 20 µM; AID 493152, 2011; 890 compounds, 72% hits; shares compounds with A3G deaminase;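 active = inhibition reaching a set limit in any replicate at 20 µM, the limit being 80% of the first screen's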
UDG ctr A3G = E. coli UDG inhibitors, confirmation, counter-screen for APOBEC3G inhibitor project, biochemical, single concentration, fluorescence, FAM/TAMRA oligo. shares compounds with A3G deaminase. UDG counterscreen. inhibition, % at 20 µM. 710 tested, under 10 active;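 active = compounds giving 40% or more inhibition at 20 µM in any one of the three replicates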;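 also: plate controls were DMSO wells with UDG and oligo for no effect and DMSO wells lacking both for full effect; inhibitors lower the FAM signal released by uracil excision and alkaline cleavage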
Starred values were filed as active, the others as inactive.

`Cc1n[nH]c(=S)n1/N=C/c1c(O)ccc2ccccc12` gave APJ agonist 1, APJ antagonist -14, CCR6 antagonist -7, A3A deaminase -3, A3G deaminase 46*, CXCR6 inh -8, APOBEC3G confirm 85* and UDG ctr A3G -2.
Screening CCN(CC)S(=O)(=O)c1cccc2cccnc12 returned APJ agonist 0, APJ antagonist 2, CCR6 antagonist -10, A3A deaminase -2, A3G deaminase -5 and CXCR6 inh -7.
N#C/C(=C(/O)COc1ccc(Cl)cc1)c1nc2ccccc2s1 was read as APJ agonist 0, APJ antagonist -3, CCR6 antagonist 3, A3A deaminase -3, A3G deaminase 57*, CXCR6 inh -12, APOBEC3G confirm -2 and UDG ctr A3G 1.
Nc1scc2c(C(=O)N/N=C/c3ccc(Cl)cc3)nn(-c3ccccc3)c(=O)c12 was read as APJ agonist -3, APJ antagonist 12, CCR6 antagonist 19, A3A deaminase -5, A3G deaminase 51*, CXCR6 inh 19, APOBEC3G confirm active and UDG ctr A3G -1.
For Cc1ccc(-c2nc3c4ccccc4ccn3c2Cc2ccccc2C(F)(F)F)cc1 the results were CXCR6 inh 6.
For C#CCOc1c(Cl)cc(/C=C2/C(=O)ON=C2C)cc1OC the results were APJ agonist -3, APJ antagonist -1, CCR6 antagonist 6, A3A deaminase 1, A3G deaminase -6 and CXCR6 inh -2.
Screening CN(C)/C=C1/C(=O)N(c2ccc([N+](=O)[O-])cc2)N=C1c1ccccc1 returned APJ agonist -1, APJ antagonist 6, A3A deaminase 0 and A3G deaminase -1.
Screening S=c1nc(C2CCCCC2)[nH][nH]1 returned APJ agonist -3, APJ antagonist 3, CCR6 antagonist 4, A3A deaminase 1, A3G deaminase 43*, CXCR6 inh -3, APOBEC3G confirm 87* and UDG ctr A3G -5.
`COc1cccc(Sc2nc(-c3ccccc3)ncc2S(C)(=O)=O)c1` gave APJ agonist -1, APJ antagonist -4, CCR6 antagonist 13, A3A deaminase -1, A3G deaminase -4 and CXCR6 inh 5.
For CCCCN(CCCC)CCCN1CC(=O)N2[C@@H](Cc3c([nH]c4ccccc34)C2(C)C)C1=O the results were APJ agonist 0, APJ antagonist -4, CCR6 antagonist 9, A3A deaminase 4, A3G deaminase -2 and CXCR6 inh 5.
For COc1ccc(C2NC(=S)N3C(c4ccc(OC)cc4)NC(=S)N23)cc1 (stereo unspecified) the results were APJ agonist 0, APJ antagonist 9, CCR6 antagonist 6, A3A deaminase -3, A3G deaminase 45*, CXCR6 inh 1, APOBEC3G confirm 34* and UDG ctr A3G -3.
Screening Cc1cc(SCc2cccc(Cl)c2)nc(=O)[nH]1 returned APJ agonist -2, APJ antagonist 12, CCR6 antagonist 7, A3A deaminase 0, A3G deaminase -1 and CXCR6 inh 0.
`CCCCN(C(C)=O)c1c(CC)nc2ccc(C(=O)NCCc3ccccn3)cn12` gave CXCR6 inh -4.
CCN(CC)c1ccc(NC(=O)COc2ccccc2C)cc1S(=O)(=O)Nc1ccccc1OC was read as APJ agonist -3, APJ antagonist -7, CCR6 antagonist 11, A3A deaminase 4, A3G deaminase 50*, CXCR6 inh 3, APOBEC3G confirm 61* and UDG ctr A3G 3.
c1ccc2nc(N3CCCC3)c(N3CCCC3)nc2c1 was read as APJ agonist -3, APJ antagonist 6, CCR6 antagonist 7, A3A deaminase 2, A3G deaminase 1 and CXCR6 inh -16.
`O=c1c2ccccc2cnn1Cc1n[nH]c(=S)n1-c1ccc(Cl)cc1` gave APJ agonist -4, APJ antagonist -16, CCR6 antagonist 14, A3A deaminase -2, A3G deaminase 42*, CXCR6 inh -2, APOBEC3G confirm 77* and UDG ctr A3G -3.
Screening COc1ccc(C2CC(=O)N3CN(c4ccc(C)c(Cl)c4)CSC3=C2C#N)cc1OC (stereo unspecified) returned APJ agonist 0, APJ antagonist -1, CCR6 antagonist 0, A3A deaminase -2, A3G deaminase 45*, CXCR6 inh -6, APOBEC3G confirm 19 and UDG ctr A3G -2.
CCCCN(CCCC)C(=O)c1sc2nc(N3CCOCC3)c3c(c2c1N)CCCC3 was read as APJ agonist 5, APJ antagonist 4, CCR6 antagonist 7, A3A deaminase -1, A3G deaminase 42*, CXCR6 inh 12, APOBEC3G confirm -10 and UDG ctr A3G -2.
Screening CCOC(=O)c1ccc(S(=O)(=O)Nc2cc(S(=O)(=O)N3CCOCC3)ccc2O)cc1 returned APJ agonist -4, APJ antagonist 13, CCR6 antagonist -7, A3A deaminase 1, A3G deaminase 52*, CXCR6 inh -5, APOBEC3G confirm 27* and UDG ctr A3G -4.
`O=C(Nc1cccc(S(=O)(=O)Nc2ccccc2F)c1)c1ccc2ccccc2n1` gave APJ agonist -1, APJ antagonist 9, CCR6 antagonist -4, A3A deaminase 2, A3G deaminase 56*, CXCR6 inh 3, APOBEC3G confirm 61* and UDG ctr A3G -3.
Screening Cc1ccc(C(O)C(=O)c2ccco2)cc1 (stereo unspecified) returned APJ agonist 7, APJ antagonist -53, CCR6 antagonist 5, A3A deaminase 2, A3G deaminase -4 and CXCR6 inh 3.
Cn1nc(C(=O)N2CCN(c3ccccn3)CC2)c2ccccc2c1=O was read as APJ agonist 3, APJ antagonist 2, CCR6 antagonist 2, A3A deaminase -1, A3G deaminase -10 and CXCR6 inh -6.
